Measurements reported in ChEMBL document CHEMBL4043299, “Repurposing a Library of Human Cathepsin L Ligands: Identification of Macrocyclic Lactams as Potent Rhodesain and Trypanosoma brucei Inhibitors” (J Med Chem, 2018).
In brackets after ≈: the same amount, converted by molar mass. Activity calls are given as the source filed them. No cut-off for these calls is given here.

Assays:
[1] = molecular target: Rhodesain (Trypanosoma brucei rhodesiense, UniProt Q95PM0); assay: Inhibition of Trypanosoma brucei rhodesiense rhodesain using Cbz-Phe-Arg-AMC as substrate by fluorimetric method
Rhodesain, sequence (Q95PM0 whole entry): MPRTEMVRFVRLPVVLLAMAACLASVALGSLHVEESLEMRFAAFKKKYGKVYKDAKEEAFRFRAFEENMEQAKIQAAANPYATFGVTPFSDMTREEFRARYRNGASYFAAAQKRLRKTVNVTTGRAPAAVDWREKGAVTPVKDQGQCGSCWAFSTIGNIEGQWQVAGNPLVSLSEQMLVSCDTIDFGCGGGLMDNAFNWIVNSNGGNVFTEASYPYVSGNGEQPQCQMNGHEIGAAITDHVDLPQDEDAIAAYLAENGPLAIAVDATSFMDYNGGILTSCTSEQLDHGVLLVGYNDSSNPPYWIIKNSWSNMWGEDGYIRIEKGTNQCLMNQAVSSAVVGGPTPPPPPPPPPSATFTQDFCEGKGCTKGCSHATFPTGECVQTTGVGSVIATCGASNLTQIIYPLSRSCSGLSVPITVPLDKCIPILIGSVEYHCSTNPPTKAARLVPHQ
Summary of the method: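 Fluorescence-based protease assay. IC50 was converted to Ki by the Cheng-Prusoff equation. Values are the average of two measurements, each run in duplicate.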

[2] = test system: Trypanosoma brucei brucei; assay: Antitrypanosomal activity against Trypanosoma brucei brucei TC 221 assessed as parasite growth inhibition after 72 hrs by Alamar blue assay; format: functional; conditions: TC 221, 72 h
[3] = molecular target: Cathepsin B (Homo sapiens, UniProt P07858); assay: Inhibition of human cathepsin B
[4] = Drug uptake in rat cerebrospinal fluid at 3 mg/kg administered via infusion over 30 mins; format: ADME, organism-based; conditions: iv, read-out: Drug uptake
Summary of the method: (§1)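 Rats given 3 mg kg⁻¹ by infusion over 30 min, then sacrificed; plasma, brain and CSF concentrations measured; ratios to plasma derived; average of three independent measurements.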

[5] = molecular target: T1, Cathepsin K (Homo sapiens, UniProt P43235); assay: Inhibition of human cathepsin K
T1 sequence (P43235 whole entry): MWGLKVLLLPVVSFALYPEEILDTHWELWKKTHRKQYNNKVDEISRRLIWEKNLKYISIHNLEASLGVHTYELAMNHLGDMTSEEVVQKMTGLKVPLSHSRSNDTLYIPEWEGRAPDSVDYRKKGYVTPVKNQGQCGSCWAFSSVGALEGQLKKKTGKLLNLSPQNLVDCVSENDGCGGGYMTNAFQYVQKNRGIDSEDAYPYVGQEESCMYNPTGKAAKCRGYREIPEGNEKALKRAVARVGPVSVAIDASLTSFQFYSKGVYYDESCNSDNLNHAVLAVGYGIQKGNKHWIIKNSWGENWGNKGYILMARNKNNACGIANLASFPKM

[6] = Drug uptake in bloodstream form of Trypanosoma brucei rhodesiense STIB 900 infected NMRI mouse blood at 25 mg/kg, ip bid administered for 4 consecutive days starting 3 days post infection measured at 1 hr post last dose; format: ADME, organism-based; conditions: read-out: Drug uptake
[7] = Drug uptake in bloodstream form of Trypanosoma brucei rhodesiense STIB 900 infected NMRI mouse blood at 25 mg/kg, ip bid administered for 4 consecutive days starting 3 days post infection measured at 16 hrs post last dose; format: ADME, organism-based; conditions: read-out: Drug uptake
[8] = test system: MDR1; assay: Efflux ratio of permeability across pig LLC-PK1 cells expressing human MDR1 at 1 uM after 3.5 hrs by LC-MS/MS analysis; format: ADME, cell-based, Sus scrofa
Summary of the method: (§2)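 Porcine kidney LLC-PK1 cells stably transfected with human ABCB1 (MDR1) or mouse Abcb1a (Mdr1a). Cells were grown with 10% FCS and 100 ng/mL colchicine and seeded on permeable inserts, then assayed on day 4. Compound was added at 1 μM to the apical or basolateral side, and transport was run in both directions in triplicate at 37 °C, 5% CO2. Donor and receiver were sampled at 3.5 h and quantified by LC–MS/MS. Lucifer yellow was used as the monolayer tightness control.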

[9] = Ratio of drug level in rat CSF to plasma at 3 mg/kg administered via infusion over 30 mins; conditions: iv
[10] = molecular target: Cytochrome P450 2D6 (Homo sapiens, UniProt P10635); assay: Inhibition of CYP2D6 in human liver microsomes using AMMC as substrate by fluorescence assay; format: ADME
Cytochrome P450 2D6, sequence (P10635 whole entry): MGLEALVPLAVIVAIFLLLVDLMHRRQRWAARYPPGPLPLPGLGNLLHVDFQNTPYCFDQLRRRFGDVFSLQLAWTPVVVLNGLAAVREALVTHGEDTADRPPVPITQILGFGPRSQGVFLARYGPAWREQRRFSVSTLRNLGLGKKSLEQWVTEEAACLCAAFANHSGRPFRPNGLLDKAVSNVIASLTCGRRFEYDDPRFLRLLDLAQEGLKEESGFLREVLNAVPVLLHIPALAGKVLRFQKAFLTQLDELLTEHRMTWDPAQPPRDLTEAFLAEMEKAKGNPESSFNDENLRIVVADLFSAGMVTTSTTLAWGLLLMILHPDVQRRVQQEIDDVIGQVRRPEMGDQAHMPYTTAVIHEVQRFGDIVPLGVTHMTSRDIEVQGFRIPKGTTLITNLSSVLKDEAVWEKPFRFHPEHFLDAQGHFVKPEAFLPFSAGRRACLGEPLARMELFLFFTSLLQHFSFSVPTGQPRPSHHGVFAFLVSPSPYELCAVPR

[11] = test system: Trypanosoma brucei rhodesiense; assay: Antitrypanosomal activity against bloodstream form of Trypanosoma brucei rhodesiense STIB 900 assessed as parasite growth inhibition incubated for 24 to 48 hrs followed by 72 hrs recovery by Alamar blue assay; format: functional
[12] = molecular target: T2, Cathepsin L2 (Homo sapiens, UniProt O60911); assay: Inhibition of human cathepsin V
T2 sequence (O60911 whole entry): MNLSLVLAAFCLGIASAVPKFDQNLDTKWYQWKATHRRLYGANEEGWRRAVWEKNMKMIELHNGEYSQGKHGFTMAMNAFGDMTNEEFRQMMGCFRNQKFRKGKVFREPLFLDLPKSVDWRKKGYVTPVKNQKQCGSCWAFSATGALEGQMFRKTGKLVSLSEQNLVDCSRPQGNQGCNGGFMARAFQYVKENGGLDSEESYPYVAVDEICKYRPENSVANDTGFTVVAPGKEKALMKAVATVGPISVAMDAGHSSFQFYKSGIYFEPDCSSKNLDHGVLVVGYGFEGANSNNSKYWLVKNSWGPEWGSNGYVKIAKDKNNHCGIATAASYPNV

[13] = Volume of distribution at steady state in C57BL/6J mouse administered via iv as bolus dose by LC-MS/MS analysis; format: ADME, organism-based; conditions: in vivo, read-out: Vdss
Summary of the method: (§3)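 Male adult C57BL/6J mice, single i.v. bolus in N-methylpyrrolidinone/40% aqueous hydroxypropyl-γ-cyclodextrin (30/70); blood at 5, 15, 30 min, 1, 2, 4, 8 h; plasma by centrifugation, stored −20 °C; LC–MS/MS; non-compartmental analysis.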

[14] = Drug uptake in bloodstream form of Trypanosoma brucei rhodesiense STIB 900 infected NMRI mouse blood at 25 mg/kg, ip bid administered for 4 consecutive days starting 3 days post infection measured at 4 hrs post last dose; format: ADME, organism-based; conditions: read-out: Drug uptake
[15] = Clearance in C57BL/6J mouse administered via iv as bolus dose by LC-MS/MS analysis; format: ADME, organism-based; conditions: in vivo; summary of the method: as §3
[16] = Ratio of drug level in rat brain to plasma at 3 mg/kg administered via infusion over 30 mins; conditions: iv
[17] = test system: Trypanosoma brucei rhodesiense; assay: Antitrypanosomal activity against bloodstream form of Trypanosoma brucei rhodesiense STIB 900 infected in NMRI mouse assessed as mouse survival at 25 mg/kg, ip bid administered for 4 consecutive days starting 3 days post infection (reference value: 13 days); format: functional
Summary of the method: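 T. b. rhodesiense STIB900 acute mouse infection model. Dosing was 25 mg/kg i.p. twice daily for 4 consecutive days, starting 3 days post-infection, at 0.1 mL/10 g. Three infected mice served as untreated controls without vehicle. Parasitaemia was followed by tail-blood smears twice weekly for two weeks, then weekly to day 60. Relapse day and mean survival days were recorded.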

[18] = test system: Mdr1a; assay: Efflux ratio of permeability across pig LLC-PK1 cells expressing mouse Mdr1a at 1 uM after 3.5 hrs by LC-MS/MS analysis; format: ADME, cell-based, Sus scrofa; summary of the method: as §2
[19] = molecular target: Cathepsin S (Homo sapiens, UniProt P25774); assay: Inhibition of human cathepsin S
Cathepsin S, sequence (P25774 whole entry): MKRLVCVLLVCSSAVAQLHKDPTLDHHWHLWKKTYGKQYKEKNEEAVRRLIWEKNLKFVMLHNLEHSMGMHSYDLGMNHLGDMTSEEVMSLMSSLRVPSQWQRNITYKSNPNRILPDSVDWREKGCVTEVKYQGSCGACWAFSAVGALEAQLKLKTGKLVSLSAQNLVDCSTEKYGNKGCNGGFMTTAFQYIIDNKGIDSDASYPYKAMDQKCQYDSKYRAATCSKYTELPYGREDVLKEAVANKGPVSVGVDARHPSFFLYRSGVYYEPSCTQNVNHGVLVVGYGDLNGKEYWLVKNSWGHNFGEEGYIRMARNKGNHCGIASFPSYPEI

[20] = Half life in C57BL/6J mouse administered via iv as bolus dose by LC-MS/MS analysis; format: ADME, organism-based; conditions: in vivo; summary of the method: as §3
[21] = Plasma concentration in rat at 3 mg/kg administered via infusion over 30 mins; format: ADME, organism-based; conditions: iv; summary of the method: as §1
[22] = Octanol-water intrinsic distribution co-efficient, log D of the compound at 100 uM at pH 7.4 after 16 to 22 hrs by CAMDIS assay; format: physicochemical
Summary of the method: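 Distribution between octanol and aqueous buffer at pH 7.4, CAMDIS carrier-mediated system.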

[23] = molecular target: Cytochrome P450 2C9 (Homo sapiens, UniProt P11712); assay: Inhibition of CYP2C9 in human liver microsomes using MFC as substrate by fluorescence assay
Cytochrome P450 2C9, sequence (P11712 whole entry): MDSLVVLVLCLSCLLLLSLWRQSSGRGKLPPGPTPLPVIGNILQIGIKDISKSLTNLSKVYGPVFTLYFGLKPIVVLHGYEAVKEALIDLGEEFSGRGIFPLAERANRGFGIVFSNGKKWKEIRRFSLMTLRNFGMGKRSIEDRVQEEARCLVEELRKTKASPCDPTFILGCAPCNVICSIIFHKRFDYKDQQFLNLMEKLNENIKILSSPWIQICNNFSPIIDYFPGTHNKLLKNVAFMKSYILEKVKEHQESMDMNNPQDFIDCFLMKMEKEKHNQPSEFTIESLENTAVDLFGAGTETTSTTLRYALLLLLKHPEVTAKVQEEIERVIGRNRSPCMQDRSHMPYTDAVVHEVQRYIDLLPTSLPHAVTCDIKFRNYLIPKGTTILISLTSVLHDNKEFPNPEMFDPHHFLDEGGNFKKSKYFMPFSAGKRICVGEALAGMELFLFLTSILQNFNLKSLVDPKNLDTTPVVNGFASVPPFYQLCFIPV

[24] = Ratio of drug level in brain to plasma in C57BL/6J mouse administered via iv as bolus dose by LC-MS/MS analysis
[25] = molecular target: Procathepsin L (Homo sapiens, UniProt P07711); assay: Inhibition of human CatL using Cbz-Phe-Arg-AMC as substrate measured over 30 mins by fluorimetric method
Procathepsin L, sequence (P07711 whole entry): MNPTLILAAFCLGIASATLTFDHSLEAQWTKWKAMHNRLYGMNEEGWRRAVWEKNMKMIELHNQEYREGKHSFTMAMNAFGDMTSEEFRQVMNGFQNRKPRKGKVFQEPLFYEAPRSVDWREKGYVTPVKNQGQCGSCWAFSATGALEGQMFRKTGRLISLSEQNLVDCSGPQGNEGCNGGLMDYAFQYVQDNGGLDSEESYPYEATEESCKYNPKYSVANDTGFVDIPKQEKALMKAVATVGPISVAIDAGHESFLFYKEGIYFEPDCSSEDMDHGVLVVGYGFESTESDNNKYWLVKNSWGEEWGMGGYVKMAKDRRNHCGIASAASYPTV

[26] = Effective permeability of the compound after 15 hrs by PAMPA; format: physicochemical; conditions: read-out: Peff
[27] = test system: Trypanosoma brucei rhodesiense; assay: Antitrypanosomal activity against bloodstream form of Trypanosoma brucei rhodesiense STIB 900 infected in NMRI mouse assessed as reduction of parasitemia at 25 mg/kg, ip bid administered for 4 consecutive days starting 3 days post infection measured 24 hrs post last dose; format: functional, organism-based
Summary of the method: (§4)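 Mice infected with T. b. rhodesiense STIB900 (acute model); dosing from day 3 post-infection on four consecutive days, 25 mg kg⁻¹ i.p. twice daily, 0.1 mL/10 g; three infected-untreated controls; parasitaemia monitored by tail-snip blood smears twice weekly for two weeks, then weekly to day 60; relapse day recorded post-infection.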

[28] = molecular target: Cytochrome P450 3A4 (Homo sapiens, UniProt P08684); assay: Inhibition of CYP3A4 in human liver microsomes using DBF as substrate by fluorescence assay; format: ADME
Cytochrome P450 3A4, sequence (P08684 whole entry): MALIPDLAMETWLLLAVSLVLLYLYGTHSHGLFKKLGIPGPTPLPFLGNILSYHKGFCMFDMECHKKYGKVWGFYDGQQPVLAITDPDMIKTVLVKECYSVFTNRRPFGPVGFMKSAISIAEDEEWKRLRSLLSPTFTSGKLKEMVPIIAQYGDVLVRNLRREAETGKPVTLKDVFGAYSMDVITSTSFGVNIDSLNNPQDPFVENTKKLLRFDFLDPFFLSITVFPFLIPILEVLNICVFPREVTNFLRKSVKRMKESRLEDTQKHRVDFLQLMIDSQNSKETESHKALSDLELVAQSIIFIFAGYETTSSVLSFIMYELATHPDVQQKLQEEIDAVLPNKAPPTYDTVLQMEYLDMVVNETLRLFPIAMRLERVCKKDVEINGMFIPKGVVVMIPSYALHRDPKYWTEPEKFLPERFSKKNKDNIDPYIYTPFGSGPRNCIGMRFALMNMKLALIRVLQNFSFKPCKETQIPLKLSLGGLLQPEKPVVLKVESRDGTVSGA

[29] = test system: Trypanosoma brucei rhodesiense; assay: Antitrypanosomal activity against bloodstream form of Trypanosoma brucei rhodesiense STIB 900 infected in NMRI mouse assessed as days required to prevent relapse of trypanosome at 25 mg/kg, ip bid administered for 4 consecutive days starting 3 days post infection; format: functional; summary of the method: as §4
[30] = Solubility of the compound at pH 6.5 by LYSA; format: physicochemical; conditions: buffer
Summary of the method: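 Lyophilisation solubility assay at pH 6.5.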

[31] = Drug uptake in rat brain at 3 mg/kg administered via infusion over 30 mins; format: ADME, organism-based; conditions: iv, read-out: Drug uptake; summary of the method: as §1

In the case of `N#CC1(NC(=O)[C@@H]2Cc3ccc(c(Cl)c3)OCCCCOc3cc(C(F)(F)F)ccc3C(=O)N2)CC1`, the Ki [1] is reported as 11 nM, the IC50 [2] is reported as 4 nM and the IC50 [3] is reported as 9000 nM. The concentration at 0.5 h [4] was 2.3 ng/mL, the IC50 [5] was ≥ 25000 nM and the concentration at 1 h [6] was 237 ng/mL. The concentration at 16 h [7] was 4.8 ng/mL, the efflux ratio at 3.5 h, 1 µM [8] was 26 and the Kp at 0.5 h [9] was 0.006. It also gave an IC50 [10] of 11000 nM, an IC50 [11] of 10 nM and an IC50 [12] of 1040 nM. The Vd [13] was 7.2 L/kg, the concentration at 4 h [14] was 15.1 ng/mL and the clearance [15] was 79 mL/min/kg. The Kp at 0.5 h [16] was 0.7, the Survival [17] was 16.3 days and the efflux ratio at 3.5 h, 1 µM [18] was 53. For the same compound, the IC50 [19] was 2700 nM, the half-life [20] was 2.7 h and the concentration at 0.5 h [21] was 404 ng/mL. The logD at 100 µM [22] was 3.7, the IC50 [23] was 16000 nM and the Kp [24] was < 0.5. The Ki [25] was 10 nM, the Papp at 15 h [26] was 0.4 ×10⁻⁶ cm/s and the Activity [27] was “Active”. For the same compound, the IC50 [28] was 43000 nM, the Time [29] was 10.2 days and the solubility [30] was 12 µg/mL (≈ 23 µM). The concentration at 0.5 h [31] was 256 ng/g.
